Converted amounts (≈) assume the structure as drawn.
Experiments:
Staphylococcus aureus [1] = assay: Antimicrobial activity against methicillin-resistant Staphylococcus aureus after 24 hrs by broth microdilution method; type: functional
In short: (§1)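 Broth microdilution following NCCLS M7-A4, using ATCC strains and clinical isolates from a provincial hospital.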

Staphylococcus aureus [2] = assay: Antimicrobial activity against Staphylococcus aureus after 24 hrs by broth microdilution method; type: functional
In short: (§2)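 Broth microdilution following NCCLS M7-A4; ATCC strains and clinical isolates from a provincial hospital.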

Staphylococcus aureus [3] = assay: Antimicrobial activity against methicillin-susceptible Staphylococcus aureus after 24 hrs by broth microdilution method; type: functional; in short: as §2
[4] = Stability of the compound in artificial gastric juice measured every 2 hrs for 12 hrs by HPLC analysis; type: ADME; conditions: simulated gi fluid
[5] = Stability of the compound in artificial intestinal juice measured every 2 hrs for 12 hrs by HPLC analysis; type: physicochemical; conditions: simulated gi fluid
[6] = Solubility of the compound in artificial intestinal juice measured every 2 hrs for 12 hrs by HPLC analysis; type: physicochemical; conditions: simulated gi fluid
[7] = Solubility of the compound in artificial gastric juice measured every 2 hrs for 12 hrs by HPLC analysis; type: ADME; conditions: simulated gi fluid
[8] = tested on: Staphylococcus epidermidis; assay: Antimicrobial activity against Staphylococcus epidermidis after 24 hrs by broth microdilution method; type: functional; in short: as §2
Escherichia coli [9] = assay: Antimicrobial activity against Escherichia coli isolate 1 after 24 hrs by broth microdilution method; type: functional; conditions: isolate 1, 24 h; in short: as §2
Escherichia coli [10] = assay: Antimicrobial activity against Escherichia coli isolate 2 after 24 hrs by broth microdilution method; type: functional; conditions: isolate 2, 24 h; in short: as §2
[11] = Volume of distribution at steady state in Sprague-Dawley rat at 5 mg/kg, iv; type: ADME, organism-based; parameters: dose 5 mg/kg, route intravenous; conditions: in vivo, read-out: Vdss
[12] = Half life in Sprague-Dawley rat at 5 mg/kg, iv; type: ADME, organism-based; parameters: dose 5 mg/kg, route intravenous; conditions: in vivo
hERG (KCNH2) [13] = target: T1, hERG (KCNH2) (Homo sapiens, UniProt Q12809); assay: Inhibition of human ERG at 1 uM
T1 sequence (Q12809 whole entry): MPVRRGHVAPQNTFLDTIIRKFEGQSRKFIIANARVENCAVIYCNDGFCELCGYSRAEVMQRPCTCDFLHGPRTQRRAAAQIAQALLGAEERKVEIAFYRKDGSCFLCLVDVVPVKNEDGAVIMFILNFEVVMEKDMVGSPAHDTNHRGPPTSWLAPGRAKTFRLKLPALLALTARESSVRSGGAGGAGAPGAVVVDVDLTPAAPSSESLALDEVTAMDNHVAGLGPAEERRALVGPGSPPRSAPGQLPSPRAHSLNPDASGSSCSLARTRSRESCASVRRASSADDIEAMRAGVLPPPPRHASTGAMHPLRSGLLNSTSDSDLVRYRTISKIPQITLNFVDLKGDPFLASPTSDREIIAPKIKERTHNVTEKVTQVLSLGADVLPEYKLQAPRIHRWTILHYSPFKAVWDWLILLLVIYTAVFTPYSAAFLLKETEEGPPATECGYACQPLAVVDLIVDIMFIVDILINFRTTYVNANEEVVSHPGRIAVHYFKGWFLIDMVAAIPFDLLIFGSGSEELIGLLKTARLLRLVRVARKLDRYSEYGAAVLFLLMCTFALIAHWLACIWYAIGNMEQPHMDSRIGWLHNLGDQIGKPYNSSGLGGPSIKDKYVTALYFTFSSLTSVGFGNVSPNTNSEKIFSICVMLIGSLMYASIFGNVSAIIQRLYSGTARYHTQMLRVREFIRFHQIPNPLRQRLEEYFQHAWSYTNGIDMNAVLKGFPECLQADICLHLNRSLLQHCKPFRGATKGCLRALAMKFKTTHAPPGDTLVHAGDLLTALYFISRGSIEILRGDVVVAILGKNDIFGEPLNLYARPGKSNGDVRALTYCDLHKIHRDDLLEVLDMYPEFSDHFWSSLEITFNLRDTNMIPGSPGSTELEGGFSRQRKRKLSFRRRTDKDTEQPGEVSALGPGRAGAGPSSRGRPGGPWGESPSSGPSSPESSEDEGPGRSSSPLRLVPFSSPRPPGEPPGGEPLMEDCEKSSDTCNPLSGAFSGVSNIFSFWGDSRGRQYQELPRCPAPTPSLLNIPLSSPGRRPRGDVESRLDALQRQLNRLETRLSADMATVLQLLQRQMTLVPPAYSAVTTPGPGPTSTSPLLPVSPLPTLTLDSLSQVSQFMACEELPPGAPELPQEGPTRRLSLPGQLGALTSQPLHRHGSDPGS

[14] = AUC (0 to t) in Sprague-Dawley rat at 25 mg/kg, po; type: ADME, organism-based; parameters: dose 25 mg/kg, route oral; conditions: plasma
[15] = Clearance in Sprague-Dawley rat at 5 mg/kg, iv; type: ADME, organism-based; parameters: dose 5 mg/kg, route intravenous; conditions: in vivo
[16] = Mean residence time (0 to t) in Sprague-Dawley rat at 5 mg/kg, iv; type: ADME, organism-based; parameters: dose 5 mg/kg, route intravenous; conditions: in vivo
[17] = AUC (0 to t) in Sprague-Dawley rat at 5 mg/kg, iv; type: ADME, organism-based; parameters: dose 5 mg/kg, route intravenous; conditions: plasma
[18] = Cmax in Sprague-Dawley rat at 25 mg/kg, po; type: ADME, organism-based; parameters: dose 25 mg/kg, route oral; conditions: in vivo
[19] = Half life in Sprague-Dawley rat at 25 mg/kg, po; type: ADME, organism-based; parameters: dose 25 mg/kg, route oral; conditions: in vivo
[20] = Mean residence time (0 to t) in Sprague-Dawley rat at 25 mg/kg, po; type: ADME, organism-based; parameters: dose 25 mg/kg, route oral; conditions: in vivo
[21] = Tmax in Sprague-Dawley rat at 25 mg/kg, po; type: ADME, organism-based; parameters: dose 25 mg/kg, route oral; conditions: in vivo
hERG (KCNH2) [22] = target: T1, hERG (KCNH2); assay: Inhibition of human ERG at 10 uM
[23] = AUC (0 to infinity) in Sprague-Dawley rat at 5 mg/kg, iv; type: ADME, organism-based; parameters: time infinity, dose 5 mg/kg, route intravenous; conditions: plasma
[24] = Oral bioavailability in Sprague-Dawley rat at 25 mg/kg; type: ADME, organism-based; conditions: in vivo
[25] = AUC (0 to infinity) in Sprague-Dawley rat at 25 mg/kg, po; type: ADME, organism-based; parameters: dose 25 mg/kg, route oral, time infinity; conditions: plasma
Haemophilus influenzae [26] = assay: Antimicrobial activity against Haemophilus influenzae H128 after 24 hrs by broth microdilution method; type: functional; conditions: H128, 24 h; in short: as §2
Staphylococcus aureus [27] = assay: Antimicrobial activity against Staphylococcus aureus WCUH29 after 24 hrs by broth microdilution method; type: functional; conditions: WCUH29, 24 h; in short: as §2
Streptococcus pneumoniae [28] = assay: Antimicrobial activity against Streptococcus pneumoniae ERY2 after 24 hrs by broth microdilution method; type: functional; conditions: ERY2, 24 h; in short: as §2
Haemophilus influenzae [29] = assay: Antimicrobial activity against Haemophilus influenzae Q1 after 24 hrs by broth microdilution method; type: functional; conditions: Q1, 24 h; in short: as §2
Haemophilus influenzae [30] = assay: Antimicrobial activity against AcrA-deficient Haemophilus influenzae H128 after 24 hrs by broth microdilution method; type: functional; conditions: H128, 24 h; in short: as §2
Streptococcus pyogenes [31] = assay: Antimicrobial activity against Streptococcus pyogenes 1307006P after 24 hrs by broth microdilution method; type: functional; in short: as §2
Streptococcus pneumoniae [32] = assay: Antimicrobial activity against Streptococcus pneumoniae 1629 after 24 hrs by broth microdilution method; type: functional; conditions: Streptococcus pneumoniae, 1629, 24 h; in short: as §2
Streptococcus pyogenes [33] = assay: Antimicrobial activity against Streptococcus pyogenes 1308007P after 24 hrs by broth microdilution method; type: functional; in short: as §2
Staphylococcus aureus [34] = assay: Antimicrobial activity against Staphylococcus aureus OXFORD after 24 hrs by broth microdilution method; type: functional; in short: as §1
Escherichia coli [35] = assay: Antimicrobial activity against Escherichia coli isolate 3 after 24 hrs by broth microdilution method; type: functional; conditions: isolate 3, 24 h; in short: as §2
Streptococcus pneumoniae [36] = assay: Antimicrobial activity against Streptococcus pneumoniae N1387 after 24 hrs by broth microdilution method; type: functional; conditions: N1387, 24 h; in short: as §2
Enterococcus faecalis = assay: Antimicrobial activity against Enterococcus faecalis Isolate 1 after 24 hrs by broth microdilution method; type: functional; conditions: Isolate 1, 24 h; in short: as §2
Enterococcus faecium = assay: Antimicrobial activity against Enterococcus faecium X7501 after 24 hrs by broth microdilution method; type: functional; conditions: X7501, 24 h; in short: as §2
Moraxella catarrhalis = assay: Antimicrobial activity against Moraxella catarrhalis 1502 after 24 hrs by broth microdilution method; type: functional; conditions: Moraxella catarrhalis, 1502, 24 h; in short: as §2

Structure (SMILES)	MIC (Staphylococcus aureus [1]) [µg/mL]	MIC (Staphylococcus aureus [2]) [µg/mL]	MIC (Staphylococcus aureus [3]) [µg/mL]	Stability [4]	Stability [5]	solubility [6]	solubility [7]	MIC [8] [µg/mL]	MIC (Escherichia coli [9]) [µg/mL]	MIC (Escherichia coli [10]) [µg/mL]	Vd [11] [L/kg]	half-life [12] [h]	inhibition at 1 µM (hERG (KCNH2) [13]) [%]	AUC(0-t) [14] [ng·h/mL]	clearance [15] [mL/min/kg]	MRT last [16] [h]	AUC(0-t) [17] [ng·h/mL]	Cmax [18] [ng/mL]	half-life [19] [h]	MRT last [20] [h]	further results
CCCC[C@H](CN(O)C=O)C(=O)N1CC=C[C@H]1C(=O)Nc1ccc(F)cn1	0.25 (≈ 0.661 µM)	0.5 (≈ 1.32 µM)	1 (≈ 2.64 µM)	Stable	Stable	soluble	soluble	0.5 (≈ 1.32 µM)	> 64	64 (≈ 169 µM)	–	–	–	–	–	–	–	–	–	–	–
CCCC[C@H](CN(O)C=O)C(=O)N1CC=C[C@H]1C(=O)Nc1ncc(C)s1	0.125 (≈ 0.329 µM)	0.0625 (≈ 0.164 µM)	0.25 (≈ 0.657 µM)	Stable	Stable	soluble	soluble	0.25 (≈ 0.657 µM)	32 (≈ 84.1 µM)	16 (≈ 42.1 µM)	1.01	4.08	5.7	21800	17	0.952	4920	12400	2.56	2.45	Tmax [21]: 0.625 h; inhibition at 10 µM (hERG (KCNH2) [22]): 5.5%; AUC(0-inf) [23]: 4930 ng·h/mL; bioavailability [24]: 88.7%; AUC(0-inf) [25]: 21900 ng·h/mL
Cc1cnc(NC(=O)[C@@H]2C=CCN2C(=O)[C@H](CC2CCCC2)CN(O)C=O)s1	0.125 (≈ 0.307 µM)	0.0312 (≈ 0.0769 µM)	0.25 (≈ 0.615 µM)	–	–	–	–	0.0625 (≈ 0.154 µM)	16 (≈ 39.4 µM)	16 (≈ 39.4 µM)	1.37	2.68	5.38	12200	18.6	1.24	4700	4560	3.31	3.39	MIC (Haemophilus influenzae [26]): 2 µg/mL (≈ 4.92 µM); MIC (Staphylococcus aureus [27]): ≤ 0.06 µg/mL; MIC (Streptococcus pneumoniae [28]): 0.5 µg/mL (≈ 1.23 µM); MIC (Haemophilus influenzae [29]): 2 µg/mL (≈ 4.92 µM); MIC (Haemophilus influenzae [30]): ≤ 0.06 µg/mL; MIC (Streptococcus pyogenes [31]): 0.25 µg/mL (≈ 0.615 µM); MIC (Streptococcus pneumoniae [32]): 0.5 µg/mL (≈ 1.23 µM); MIC (Streptococcus pyogenes [33]): 0.5 µg/mL (≈ 1.23 µM); MIC (Staphylococcus aureus [34]): 0.25 µg/mL (≈ 0.615 µM); MIC (Escherichia coli [35]): 32 µg/mL (≈ 78.7 µM); MIC (Streptococcus pneumoniae [36]): 0.25 µg/mL (≈ 0.615 µM); MIC (Enterococcus faecalis): 2 µg/mL (≈ 4.92 µM); Tmax [21]: 0.625 h; inhibition at 10 µM (hERG (KCNH2) [22]): 15.9%; AUC(0-inf) [23]: 4700 ng·h/mL; MIC (Enterococcus faecium): 0.5 µg/mL (≈ 1.23 µM); bioavailability [24]: 52.3%; MIC (Moraxella catarrhalis): ≤ 0.06 µg/mL; AUC(0-inf) [25]: 12300 ng·h/mL

From ChEMBL document CHEMBL3352487, “Synthesis, antibacterial activity, and biological evaluation of formyl hydroxyamino derivatives as novel potent peptide deformylase inhibitors against drug-resistant bacteria” (Eur J Med Chem, 2014)
